What was measured:
Integrase [1] = biological target: T1, Integrase (Human immunodeficiency virus 1, UniProt Q7ZJM1); assay: Inhibition of 3'-processing activity of HIV1 integrase
In short: (§1)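 Then 20 nM 5′-32P-labeled 21-mer oligonucleotide added for 1 h. Quenched with formamide loading dye. % inhibition from 19-mer (3′-processing) or strand transfer product fractions versus DNA-alone and DNA+IN controls. IC50 from log concentration versus % inhibition plot.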

Integrase [2] = biological target: T1, Integrase; assay: Inhibition of strand transfer activity of HIV1 integrase; in short: as §1

T1 sequence (Q7ZJM1 whole entry): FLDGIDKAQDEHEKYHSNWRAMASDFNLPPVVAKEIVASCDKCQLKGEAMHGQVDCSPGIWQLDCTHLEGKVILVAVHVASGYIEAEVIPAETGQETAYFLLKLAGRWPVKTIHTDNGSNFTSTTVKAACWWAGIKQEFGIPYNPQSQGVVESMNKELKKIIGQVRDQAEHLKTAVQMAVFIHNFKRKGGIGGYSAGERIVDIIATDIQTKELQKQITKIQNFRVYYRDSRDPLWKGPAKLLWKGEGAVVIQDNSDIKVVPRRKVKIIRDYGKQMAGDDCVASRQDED

Row | SMILES | IC50 (Integrase [1]) [µM] | IC50 (Integrase [2]) [µM]
1 | COc1ccc(C2C(C(=O)c3ccc(F)cc3)C(=O)C(=O)N2CCN(C)C)cc1OC (configuration not stated) [5-(3,4-dimethoxyphenyl)-1-(2-(dimethylamino)ethyl)-4-(4-fluorobenzoyl)-3-hydroxy-1H-pyrrol-2(5H)-one] | > 1000 | > 1000
2 | O=C1C(=O)N(CCCN2CCOCC2)C(c2ccccc2F)C1C(=O)c1ccc(F)cc1 (configuration not stated) [4-(4-fluorobenzoyl)-5-(2-fluorophenyl)-3-hydroxy-1-(3-morpholinopropyl)-1H-pyrrol-2(5H)-one] | > 1000 | > 1000
3 | CN(C)CCCN1C(=O)C(=O)C(C(=O)c2cccs2)C1c1cccs1 (configuration not stated) [1-(3-(dimethylamino)propyl)-3-hydroxy-5-(thiophen-2-yl)-4-(thiophene-2-carbonyl)-1H-pyrrol-2(5H)-one] | > 100 | > 100
4 | NCCCCCCNC(=O)c1c(O)c2ccccc2oc1=O [N-(6-aminohexyl)-4-hydroxy-2-oxo-2H-chromene-3-carboxamide] | > 100 | > 100
5 | Cc1ccc(C(=O)C2C(=O)C(=O)N(CCN(C)C)C2c2ccccc2F)cc1 (configuration not stated) [1-(2-(dimethylamino)ethyl)-5-(2-fluorophenyl)-3-hydroxy-4-(4-methylbenzoyl)-1H-pyrrol-2(5H)-one] | > 1000 | > 1000
6 | COc1ccc(C2C(C(=O)c3ccccc3)C(=O)C(=O)N2CCCO)cc1OC (configuration not stated) [4-benzoyl-5-(3,4-dimethoxyphenyl)-3-hydroxy-1-(3-hydroxypropyl)-1H-pyrrol-2(5H)-one] | > 100 | > 100
